The source of these data is ChEMBL document CHEMBL2413065, “Design and synthesis of bicyclic heterocycles as potent γ-secretase modulators” (Bioorg Med Chem Lett, 2013).

Series [1] has as its target Gamma-secretase. As to the kind of experiment: Modulation of gamma-secretase (unknown origin) assessed as reduction of amyloid beta 42 level. The series is classed as protein-complex assay, Homo sapiens.
For the next series, the target named is Cytochrome P450 3A4 (Homo sapiens, UniProt P08684). As to the kind of experiment: Inhibition of CYP3A4 (unknown origin).
Cytochrome P450 3A4, sequence (P08684 whole entry): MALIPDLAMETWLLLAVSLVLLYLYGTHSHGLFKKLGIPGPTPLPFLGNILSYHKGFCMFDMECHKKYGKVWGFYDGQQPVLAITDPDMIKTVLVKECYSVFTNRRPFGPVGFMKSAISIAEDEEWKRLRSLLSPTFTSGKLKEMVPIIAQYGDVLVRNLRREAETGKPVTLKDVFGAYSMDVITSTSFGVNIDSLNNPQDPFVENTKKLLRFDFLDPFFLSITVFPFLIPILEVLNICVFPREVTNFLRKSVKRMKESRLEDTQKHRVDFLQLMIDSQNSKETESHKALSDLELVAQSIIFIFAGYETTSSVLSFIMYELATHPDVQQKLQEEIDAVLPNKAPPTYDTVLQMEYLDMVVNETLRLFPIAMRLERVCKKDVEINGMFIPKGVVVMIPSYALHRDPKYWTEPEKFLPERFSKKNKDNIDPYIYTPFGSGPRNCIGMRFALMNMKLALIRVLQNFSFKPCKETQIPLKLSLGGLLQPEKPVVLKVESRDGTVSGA
Series [2] in a line: Ratio of drug level in brain to plasma in mouse at 30 mg/kg, po after 4 hrs. The class given is ADME, organism-based. More on the design: dose 30 mg/kg, route oral. The settings on record: read-out: BPR. A digest of the protocol:
(§1)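 Mice received 30 mg/kg orally. Plasma and brain were sampled at 4 h and analysed for compound by a qualified research LC-MS/MS method. The brain/plasma ratio was calculated from the two concentrations.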

A short description of series [3]: Drug level in mouse brain at 30 mg/kg, po after 4 hrs. The class given is ADME, organism-based. Details: dose 30 mg/kg, route oral. The settings on record: read-out: Drug uptake. A digest of the protocol:
as §1

In a further series the target is Cytochrome P450 2C9 (Homo sapiens, UniProt P11712). As to the kind of experiment: Inhibition of CYP2C9 (unknown origin).
Cytochrome P450 2C9, sequence (P11712 whole entry): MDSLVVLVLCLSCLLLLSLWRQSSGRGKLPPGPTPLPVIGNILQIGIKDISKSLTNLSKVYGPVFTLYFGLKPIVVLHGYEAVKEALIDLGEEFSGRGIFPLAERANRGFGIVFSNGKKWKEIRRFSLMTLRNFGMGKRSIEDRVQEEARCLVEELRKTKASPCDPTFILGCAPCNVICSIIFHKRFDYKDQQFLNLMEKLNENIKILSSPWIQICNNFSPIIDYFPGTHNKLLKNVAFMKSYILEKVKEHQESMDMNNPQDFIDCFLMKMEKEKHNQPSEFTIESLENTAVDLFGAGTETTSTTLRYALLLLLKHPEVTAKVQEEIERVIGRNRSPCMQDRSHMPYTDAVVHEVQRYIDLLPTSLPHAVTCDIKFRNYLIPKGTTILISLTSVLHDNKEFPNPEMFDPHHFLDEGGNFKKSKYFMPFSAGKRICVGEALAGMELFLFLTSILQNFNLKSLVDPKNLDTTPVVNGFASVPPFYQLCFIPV
A further series has as its target Cytochrome P450 2D6 (Homo sapiens, UniProt P10635). Kind of series: Inhibition of CYP2D6 (unknown origin).
Another series concerns the target T1, Cytochrome P450 1A2 (Homo sapiens, UniProt P05177).
T1 sequence (P05177 whole entry): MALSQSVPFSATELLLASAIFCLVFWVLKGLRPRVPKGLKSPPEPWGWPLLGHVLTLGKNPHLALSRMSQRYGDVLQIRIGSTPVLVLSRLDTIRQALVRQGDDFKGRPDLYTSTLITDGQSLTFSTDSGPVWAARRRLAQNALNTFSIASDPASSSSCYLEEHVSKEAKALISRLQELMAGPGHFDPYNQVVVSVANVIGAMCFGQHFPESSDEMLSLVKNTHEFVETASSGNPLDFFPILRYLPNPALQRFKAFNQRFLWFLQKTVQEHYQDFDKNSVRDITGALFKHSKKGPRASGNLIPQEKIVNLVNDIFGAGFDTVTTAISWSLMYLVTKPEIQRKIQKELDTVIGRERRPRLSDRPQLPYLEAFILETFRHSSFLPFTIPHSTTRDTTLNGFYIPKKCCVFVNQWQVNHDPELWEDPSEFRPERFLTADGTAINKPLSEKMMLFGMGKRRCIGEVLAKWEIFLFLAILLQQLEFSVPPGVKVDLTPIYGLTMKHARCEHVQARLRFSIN
As to the kind of experiment: Inhibition of CYP1A2 (unknown origin).

The next series has as its target hERG (KCNH2) (Homo sapiens, UniProt Q12809). Kind of series: Inhibition of human ERG at 3 uM by Patch-Xpress assay.
Series [4] in a line: Drug metabolism in mouse liver microsomes at 1 uM after 15 mins. The settings on record: read-out: Drug metabolism. The class given is ADME, Microsome. Summed up:
(§2)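 Compound at 1 μM was incubated with human or mouse liver microsomes for 15 min. The value is the % of compound metabolized.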

Series [5] is described as follows: Drug metabolism in human liver microsomes at 1 uM after 15 mins. The series is classed as ADME, Microsome. The settings on record: read-out: Drug metabolism. A digest of the protocol:
as §2

For series [6], the system named is Mus musculus. Kind of series: Effect in mouse assessed as increase of amyloid beta 38 level at 30 mg/kg, po after 4 hrs by ELISA.
Series [7] concerns the target Voltage-gated inwardly rectifying potassium channel KCNH2 (Homo sapiens, UniProt Q12809). As to the kind of experiment: Binding affinity to human ERG.
Series [8] can be described thus: Plasma concentration in mouse at 30 mg/kg, po after 4 hrs. The series is classed as ADME, organism-based. Details: dose 30 mg/kg, route oral. Summed up:
as §1

The test system of series [9] is Mus musculus. As to the kind of experiment: Antialzheimer activity in mouse assessed as reduction of amyloid beta-42 level at 30 mg/kg, po after 4 hrs by ELISA. The class given is functional. A digest of the protocol:
(§3)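 Mice dosed orally at 30 mg/kg, n = 6. Brain Aβ peptides were measured by ELISA 4 h after dosing. Values are given as % change versus untreated animals.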

The target of a further series is Cytochrome P450 2C19 (Homo sapiens, UniProt P33261). Kind of series: Inhibition of CYP2C19 (unknown origin).
Cytochrome P450 2C19, sequence (P33261 whole entry): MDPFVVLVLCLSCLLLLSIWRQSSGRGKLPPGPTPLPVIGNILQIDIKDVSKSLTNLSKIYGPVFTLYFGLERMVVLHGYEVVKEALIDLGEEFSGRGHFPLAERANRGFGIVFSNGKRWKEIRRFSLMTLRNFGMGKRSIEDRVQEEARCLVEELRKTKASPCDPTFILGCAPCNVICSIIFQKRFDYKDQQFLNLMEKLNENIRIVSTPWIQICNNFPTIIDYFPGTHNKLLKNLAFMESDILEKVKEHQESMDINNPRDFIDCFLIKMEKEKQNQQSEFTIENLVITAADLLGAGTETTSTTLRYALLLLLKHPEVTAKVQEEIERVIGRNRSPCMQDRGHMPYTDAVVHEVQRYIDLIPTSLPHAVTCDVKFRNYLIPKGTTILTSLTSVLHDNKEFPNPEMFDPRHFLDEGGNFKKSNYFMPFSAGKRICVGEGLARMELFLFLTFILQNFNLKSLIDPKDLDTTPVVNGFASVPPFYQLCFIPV
Series [10] in a line: Fraction unbound in rat brain. The class given is ADME, tissue-based. Summed up: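 Unbound fraction in rat brain tissue, expressed as %.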
In series [11] the test system is Mus musculus. As to the kind of experiment: Antialzheimer activity in mouse assessed as reduction of total amyloid beta level at 30 mg/kg, po after 4 hrs by ELISA. The series is classed as functional. Summed up: as §3
The nature of series [12]: Fraction unbound in human plasma. The class given is ADME, cell-free. A digest of the protocol: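 Unbound fraction in human plasma, determined as binding to human plasma proteins.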
Series [13] deals with Canis familiaris. As to the kind of experiment: Antialzheimer activity in dog assessed as reduction of amyloid beta 42 level in cerebrospinal fluid at 20 mg/kg, po after 8 hrs by ELISA. The class given is functional. The settings on record: Canis lupus familiaris. Summed up: (§4)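 Dogs received 20 mg/kg orally. CSF Aβ42 and Aβ38 were measured 8 h after dosing and expressed as % change.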

Series [14] can be described thus: Plasma concentration in dog at 20 mg/kg, po after 8 hrs. The series is classed as ADME, organism-based, Canis lupus familiaris. More on the design: dose 20 mg/kg, route oral. Summed up:
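Dogs received 20 mg/kg orally. Plasma compound concentration was measured at 8 h and reported in ng/mL and μM.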

Series [15] relates to Canis familiaris. As to the kind of experiment: Antialzheimer activity in dog assessed as increase of amyloid beta 38 level in cerebrospinal fluid at 20 mg/kg, po after 8 hrs by ELISA. The series is classed as functional, Canis lupus familiaris. A digest of the protocol:
as §4

Series [16] relates to Canis familiaris. As to the kind of experiment: Hepatotoxicity in dog assessed as effect on bilirubin and alanine transaminase level at 20 mg/kg, po. The series is classed as toxicity, organism-based, Canis lupus familiaris. Details: dose 20 mg/kg, route oral. Particulars: in vivo.
Series [17] concerns the target Gamma-secretase. Kind of series: Modulation of gamma-secretase (unknown origin). The series is classed as protein-complex assay, Homo sapiens.

Calls of active or inactive are those of the source. No cut-off for these calls is given here.

hERG (KCNH2), sequence (Q12809 whole entry): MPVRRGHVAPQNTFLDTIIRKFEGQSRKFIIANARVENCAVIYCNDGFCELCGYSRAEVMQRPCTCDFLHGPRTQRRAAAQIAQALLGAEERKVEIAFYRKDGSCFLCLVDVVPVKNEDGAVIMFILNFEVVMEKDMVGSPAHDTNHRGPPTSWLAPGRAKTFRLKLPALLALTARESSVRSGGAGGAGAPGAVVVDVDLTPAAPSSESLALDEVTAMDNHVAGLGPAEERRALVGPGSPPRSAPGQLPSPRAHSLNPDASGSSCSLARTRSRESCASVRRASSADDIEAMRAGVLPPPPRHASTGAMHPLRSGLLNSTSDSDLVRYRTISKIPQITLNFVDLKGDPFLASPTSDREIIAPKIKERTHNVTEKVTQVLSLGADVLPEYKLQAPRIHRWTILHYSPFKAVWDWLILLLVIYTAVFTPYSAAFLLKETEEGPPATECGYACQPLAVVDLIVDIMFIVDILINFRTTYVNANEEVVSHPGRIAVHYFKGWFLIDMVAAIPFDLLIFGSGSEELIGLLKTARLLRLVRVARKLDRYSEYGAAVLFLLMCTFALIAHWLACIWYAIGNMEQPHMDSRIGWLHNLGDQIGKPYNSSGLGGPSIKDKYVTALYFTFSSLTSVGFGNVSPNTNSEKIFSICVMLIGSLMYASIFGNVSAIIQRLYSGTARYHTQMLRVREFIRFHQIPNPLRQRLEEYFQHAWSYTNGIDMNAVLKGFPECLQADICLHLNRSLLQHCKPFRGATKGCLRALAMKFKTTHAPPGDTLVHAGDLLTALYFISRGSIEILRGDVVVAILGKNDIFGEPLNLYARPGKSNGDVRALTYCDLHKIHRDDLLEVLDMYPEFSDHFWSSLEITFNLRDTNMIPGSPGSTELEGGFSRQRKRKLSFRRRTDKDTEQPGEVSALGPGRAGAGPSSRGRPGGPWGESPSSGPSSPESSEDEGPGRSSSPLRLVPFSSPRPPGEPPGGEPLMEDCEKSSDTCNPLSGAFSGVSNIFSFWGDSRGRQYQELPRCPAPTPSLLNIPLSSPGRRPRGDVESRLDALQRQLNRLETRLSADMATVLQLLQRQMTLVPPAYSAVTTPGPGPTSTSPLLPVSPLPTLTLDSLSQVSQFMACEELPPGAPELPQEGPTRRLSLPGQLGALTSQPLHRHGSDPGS
Voltage-gated inwardly rectifying potassium channel KCNH2, sequence (Q12809 whole entry): as above
Cytochrome P450 2D6, sequence (P10635 whole entry): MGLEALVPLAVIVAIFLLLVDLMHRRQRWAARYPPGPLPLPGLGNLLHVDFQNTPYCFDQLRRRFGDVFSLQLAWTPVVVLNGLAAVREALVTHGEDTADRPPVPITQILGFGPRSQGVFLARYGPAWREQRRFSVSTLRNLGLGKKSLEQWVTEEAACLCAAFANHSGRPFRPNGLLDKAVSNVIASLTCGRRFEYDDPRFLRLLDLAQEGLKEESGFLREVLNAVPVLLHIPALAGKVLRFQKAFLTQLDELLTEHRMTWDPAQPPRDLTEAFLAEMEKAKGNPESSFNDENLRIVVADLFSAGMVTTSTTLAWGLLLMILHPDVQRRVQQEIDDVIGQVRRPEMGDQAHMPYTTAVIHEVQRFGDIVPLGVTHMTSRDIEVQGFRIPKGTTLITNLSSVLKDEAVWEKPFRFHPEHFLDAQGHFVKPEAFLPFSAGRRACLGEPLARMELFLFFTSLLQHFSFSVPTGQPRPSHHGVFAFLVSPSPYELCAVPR

Take `COc1cc(-c2nc3n(n2)CCCC3c2ccc(F)cc2)ccc1-n1cnc(C)c1` (racemic): the IC50 at Gamma-secretase [1] was found to be 0.22 µM.
As for `COc1cc(-c2nc3n(n2)CCO[C@H]3c2ccccc2C(F)(F)F)ccc1-n1cnc(C)c1`, the IC50 is 1.1 µM against Cytochrome P450 3A4; 8.43 µM at Cytochrome P450 2C9; > 10 µM against Cytochrome P450 2D6; > 10 µM on Cytochrome P450 1A2; 0.071 µM on Gamma-secretase [1]; > 10 µM in series [7]. The same molecule came in with an IC50 on Cytochrome P450 2C19 of 1.52 µM. In addition, the Kp at 4 h in series [2] was found to be 0.93. In addition, the concentration at 4 h in [3] is 3.36 µM; in series [8], 3.6 µM. The inhibition at 3 µM against hERG (KCNH2) came to 12%. For the same molecule, the values for the metabolised at […], 1 µM in [4] and in series [5] were 6% and 5%, respectively. Also, the Increase % at 30 mg/kg in the series with Mus musculus [6] was 17%. For the same molecule, the inhibition in vivo at 30 mg/kg in the series with Mus musculus [9] came to 22%.
Regarding `COc1cc(-c2nc3n(n2)CCC[C@@H]3c2ccc(F)cc2C)ccc1-n1cnc(C)c1`, the 50% inhibitory concentration (IC50) at Gamma-secretase [1] came to 0.447 µM; in series [7], 0.794 µM.
`COc1cc(-c2nc3n(n2)CCC[C@H]3c2ccc(F)cc2C)ccc1-n1cnc(C)c1`: the IC50 is 6.94 µM on Cytochrome P450 3A4; 5.66 µM on Cytochrome P450 2C9; > 10 µM on Cytochrome P450 2D6; > 10 µM at Cytochrome P450 1A2; 0.04 µM at Gamma-secretase [1]; 7.9 µM in series [7]. On Cytochrome P450 2C19, the IC50 was found to be 9.24 µM. In series [2], the Kp at 4 h turned out to be 0.5. Moreover, the concentration at 4 h in [3] turned out to be 4.8 µM; in [8], 9.8 µM. Also, the unbound share (fraction unbound) in [10] came to 0.0092; in [12], 0.027. The molecule further showed an inhibition at 3 µM on hERG (KCNH2) of 28%. Also, the metabolised at […], 1 µM in series [4] amounted to 9%; in [5], 41%. Further, the inhibition result in the series with Mus musculus [11] was “inactive”. The Increase % at 30 mg/kg with Mus musculus [6] was 59%. For the same molecule, in the series with Mus musculus [9], the inhibition in vivo at 30 mg/kg amounted to 49%.
On to `COc1cc(C(=O)N[C@@H](C)c2ccc(F)cc2)ccc1-n1cnc(C)c1`, for which the IC50 at Gamma-secretase [1] worked out at 2.6 µM.
Regarding `COc1cc(-c2nc3n(n2)CCCC3c2ccc(F)cc2C)ccc1-n1cnc(C)c1` (racemic), the IC50 at Gamma-secretase [1] worked out at 0.093 µM.
With `COc1nc(-c2nc3n(n2)CCC[C@H]3c2ccccc2C(F)(F)F)ccc1-n1cnc(C)c1`, the IC50 was > 10 µM against Cytochrome P450 3A4; 8.51 µM against Cytochrome P450 2C9; > 10 µM at Cytochrome P450 2D6; 0.028 µM on Gamma-secretase [1]; > 10 µM on Cytochrome P450 2C19. Further, in the series with Canis familiaris [13], the inhibition in vivo at 20 mg/kg is 50%. Also, the Kp at 4 h in series [2] came to 0.23. This molecule also showed a concentration at 8 h in series [14] of 19 µM. The Activity in the series on Canis familiaris [15] is reported as 28%; in the series on Canis familiaris [16], “Non-toxic”. For the same molecule, the concentration at 4 h in [3] came to 2.8 µM; in series [8], 12.3 µM. The figures for the fraction unbound in series [10] and in series [12] were 0.022 and 0.085, respectively. Moreover, the metabolised at […], 1 µM in [4] amounted to 6%; in series [5] it was 10%. For the same molecule, the Increase % at 30 mg/kg with Mus musculus [6] worked out at 66%. The inhibition in vivo at 30 mg/kg with Mus musculus [9] was found to be 62%.
`COc1cc(C(=O)NCc2cccc(-c3ccccc3)c2)ccc1-n1cnc(C)c1`: in series [2], the Kp at 4 h is 0.22. In addition, the concentration at 4 h in series [3] was determined as 2.7 µM; in [8], 11.9 µM. Also, the inhibition in vivo at 30 mg/kg with Mus musculus [11] was 3%; with Mus musculus [9], 12%. Further, the concentration for half-maximal inhibition (IC50) on Gamma-secretase [17] came to 0.158 µM.
On to `COc1cc(-c2nnc(-c3ccc(F)cc3)[nH]2)ccc1-n1cnc(C)c1`, for which the IC50 on Gamma-secretase [1] worked out at 1.29 µM.
For `COc1cc(-c2nc(-c3ccc(F)cc3)n(C)n2)ccc1-n1cnc(C)c1`, the 50% inhibitory concentration (IC50) at Gamma-secretase [1] came out at 0.62 µM.
Consider `COc1cc(-c2nc(Cc3ccc(F)cc3)n(C)n2)ccc1-n1cnc(C)c1`, for which, on Gamma-secretase [1], the IC50 is 0.85 µM.
Regarding `COc1cc(-c2nc(-c3ccc(F)cc3)nn2C)ccc1-n1cnc(C)c1`, the 50% inhibitory concentration (IC50) at Gamma-secretase [1] turned out to be 5.75 µM.
Turning to `COc1cc(-c2nc3n(n2)CCC[C@H]3c2ccccc2C(F)(F)F)ccc1-n1cnc(C)c1`, the Kp at 4 h in series [2] came to 1.29. The concentration at 4 h in series [3] was found to be 12.7 µM; in [8], 9.7 µM. Also, the half-inhibitory concentration (IC50) was 0.024 µM on Gamma-secretase [1] and > 10 µM in [7]. Also, on hERG (KCNH2), the inhibition at 3 µM was 11%. Also, the results for the metabolised at […], 1 µM in series [4] and in series [5] were 7% and 13%, respectively. In the series on Mus musculus [6], the Increase % at 30 mg/kg is 44%. Further, in the series with Mus musculus [9], the inhibition in vivo at 30 mg/kg was found to be 46%.
Turning to `COc1cc(-c2nc(C)n(-c3ccc(F)cc3)n2)ccc1-n1cnc(C)c1`, at Gamma-secretase [1], the IC50 is 0.77 µM.
